Test results: ChEMBL document CHEMBL4616716, “ONO-8430506: A Novel Autotaxin Inhibitor That Enhances the Antitumor Effect of Paclitaxel in a Breast Cancer Model” (ACS Med Chem Lett, 2020)
pIC50: −log10 of the molar value.

Columns and labels:
[1] = target: T1, Autotaxin (Homo sapiens, UniProt Q13822); experiment: Inhibition of recombinant human ATX assessed as reduction in choline release using LPC(16:0) as substrate incubated for 15 hrs
Method in brief: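 Recombinant human ATX with 16:0 LPC as substrate. Single-point inhibition was tested at 30 μM, and IC50 values were determined.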

[2] = Protein binding in human plasma measured after 4 hrs by LC-MS/MS analysis; type: ADME, cell-free; details: read-out: PPB (converted)
[3] = Octanol/phosphate buffer partition coefficient, LogD of compound at pH 7.4 mixed for 1 hr using benchtop-rotator followed by further incubation for 1 hr by ESI-LC-MS/MS analysis; type: physicochemical
[4] = target: T1, Autotaxin; experiment: Inhibition of LysoPLD activity of ATX in human plasma assessed as reduction in choline release using LPC(16:0) as substrate incubated for 15 hrs; type: cell-free
Method in brief: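 LysoPLD activity in human plasma with 16:0 LPC as substrate; IC50 determined.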

[5] = Drug metabolism in dog hepatocytes assessed as compound isomerization by measuring conversion ratio at 1 uM incubated for 2 hrs by LC-MS/MS analysis; type: ADME, cell-based, Canis lupus familiaris, Hepatocyte; details: read-out: Drug metabolism
Method in brief: (§1)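 Hepatocytes from human, rat, dog and monkey were incubated with the trans isomer. The conversion ratio is the cis isomer concentration over the sum of cis and trans, 2 h after the start of incubation.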

[6] = Drug metabolism in rat hepatocytes assessed as compound isomerization by measuring conversion ratio at 1 uM incubated for 2 hrs by LC-MS/MS analysis; type: ADME, cell-based, Hepatocyte; details: read-out: Drug metabolism; method in brief: as §1
[7] = Drug metabolism in human hepatocytes assessed as compound isomerization by measuring conversion ratio at 1 uM incubated for 2 hrs by LC-MS/MS analysis; type: ADME, cell-based, Hepatocyte; details: read-out: Drug metabolism; method in brief: as §1
[8] = Protein binding in rat plasma measured after 4 hrs by LC-MS/MS analysis; type: ADME, cell-free; details: read-out: PPB (converted)
[9] = Drug metabolism in monkey hepatocytes assessed as compound isomerization by measuring conversion ratio at 1 uM incubated for 2 hrs by LC-MS/MS analysis; type: ADME, cell-based, Macaca mulatta, Hepatocyte; details: rhesus monkey, read-out: Drug metabolism; method in brief: as §1
[10] = Clearance in cynomolgus monkey at 0.3 mg/kg, iv administered as single dose by LC-MS/MS analysis; type: ADME, organism-based, Macaca fascicularis; details: in vivo
[11] = Volume of distribution at steady state in Beagle dog at 0.3 mg/kg, iv administered as single dose by LC-MS/MS analysis; type: ADME, organism-based, Canis lupus familiaris; details: in vivo, read-out: Vdss
[12] = Half life in Sprague-Dawley rat at 0.3 mg/kg, iv administered as single dose by LC-MS/MS analysis; type: ADME, organism-based; details: in vivo
[13] = Cmax in SCID mouse at 1 mg/kg, po administered as single dose by LC-MS/MS analysis; type: ADME, organism-based; set-up: dose 1 mg/kg, route oral; details: in vivo
[14] = Cmax in Sprague-Dawley rat at 1 mg/kg, po administered as single dose by LC-MS/MS analysis; type: ADME, organism-based; set-up: dose 1 mg/kg, route oral; details: in vivo
[15] = Half life in SCID mouse at 1 mg/kg, po administered as single dose by LC-MS/MS analysis; type: ADME, organism-based; details: in vivo
[16] = Cmax in cynomolgus monkey at 1 mg/kg, po administered as single dose by LC-MS/MS analysis; type: ADME, organism-based, Macaca fascicularis; set-up: dose 1 mg/kg, route oral; details: in vivo
[17] = Clearance in Sprague-Dawley rat at 0.3 mg/kg, iv administered as single dose by LC-MS/MS analysis; type: ADME, organism-based; details: in vivo
[18] = system: MDA-MB-231; experiment: Potentiation of paclitaxel-induced antitumor activity against human MDA-MB-231 cells xenografted in SCID mouse assessed as tumor growth inhibition at 100 mg/kg, po administered twice daily for 32 days in combination with paclitaxel at 20 mg/kg, ip three times weekly for 5 weeks and […] (reference value: 81.5%); type: functional
Method in brief: (§2)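 MDA-MB-231 human breast tumour-bearing mice dosed orally at 30 or 100 mg/kg twice daily for 32 days. Where combined, paclitaxel was given at 20 mg/kg ip three times weekly for 5 weeks. Tumour volume was followed and reported at day 32. Tumour growth inhibition was taken from median tumour volume versus vehicle. Groups of n = 8–9 were compared by Student t test.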

[19] = Half life in Beagle dog at 1 mg/kg, po administered as single dose by LC-MS/MS analysis; type: ADME, organism-based, Canis lupus familiaris; details: in vivo
[20] = Half life in Sprague-Dawley rat at 1 mg/kg, po administered as single dose by LC-MS/MS analysis; type: ADME, organism-based; details: in vivo
[21] = target: T1, Autotaxin; experiment: In vivo inhibition of lysoPLD activity of ATX in SCID mouse plasma xenografted with human MDA-MB-231 cells at 30 mg/kg, po administered twice daily for 32 days in combination with paclitaxel at 20 mg/kg, ip three times weekly for 5 weeks and measured at 18 hrs post-last dose relative to control; type: functional, organism-based
[22] = Clearance in Beagle dog at 0.3 mg/kg, iv administered as single dose by LC-MS/MS analysis; type: ADME, organism-based, Canis lupus familiaris; details: in vivo
[23] = Oral bioavailability in cynomolgus monkey at 1 mg/kg administered as single dose by LC-MS/MS analysis; type: ADME, organism-based, Macaca fascicularis; details: in vivo
[24] = Volume of distribution at steady state in Sprague-Dawley rat at 0.3 mg/kg, iv administered as single dose by LC-MS/MS analysis; type: ADME, organism-based; details: in vivo, read-out: Vdss
[25] = Oral bioavailability in Beagle dog at 1 mg/kg administered as single dose by LC-MS/MS analysis; type: ADME, organism-based, Canis lupus familiaris; details: in vivo
[26] = AUC in Sprague-Dawley rat at 0.5 mg/kg, po administered as single cassette dosing by LC-MS/MS analysis; type: ADME, organism-based; details: in vivo
Method in brief: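 Rat cassette dosing, 0.5 mg/kg oral; plasma AUC reported.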

[27] = Cmax in Beagle dog at 1 mg/kg, po administered as single dose by LC-MS/MS analysis; type: ADME, organism-based, Canis lupus familiaris; set-up: dose 1 mg/kg, route oral; details: in vivo
[28] = system: MDA-MB-231; experiment: Potentiation of paclitaxel-induced antitumor activity against human MDA-MB-231 cells xenografted in SCID mouse assessed as tumor growth inhibition at 30 mg/kg, po administered twice daily for 32 days in combination with paclitaxel at 20 mg/kg, ip three times weekly for 5 weeks and measured on […] (reference value: 81.5%); type: functional; method in brief: as §2
[29] = Oral bioavailability in Sprague-Dawley rat at […] administered as single dose by LC-MS/MS analysis; type: ADME, organism-based; details: in vivo
Method in brief: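 Single-dose rat PK, 1 mg/kg iv and 3 mg/kg po, n = 3. Plasma clearance was taken from the iv dose. Bioavailability was calculated from the iv and oral doses.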

[30] = Half life in cynomolgus monkey at 0.3 mg/kg, iv administered as single dose by LC-MS/MS analysis; type: ADME, organism-based, Macaca fascicularis; details: in vivo
[31] = system: MDA-MB-231; experiment: Antitumor activity against human MDA-MB-231 cells xenografted in SCID mouse assessed as tumor growth inhibition at 100 mg/kg, po administered twice daily for 32 days and […] relative to control; type: functional; details: MDA-MB-231, po, read-out: TGI; method in brief: as §2
[32] = Half life in Beagle dog at 0.3 mg/kg, iv administered as single dose by LC-MS/MS analysis; type: ADME, organism-based, Canis lupus familiaris; details: in vivo
[33] = Volume of distribution at steady state in cynomolgus monkey at 0.3 mg/kg, iv administered as single dose by LC-MS/MS analysis; type: ADME, organism-based, Macaca fascicularis; details: in vivo, read-out: Vdss
[34] = target: T1, Autotaxin; experiment: In vivo inhibition of lysoPLD activity of ATX in SCID mouse plasma xenografted with human MDA-MB-231 cells at 100 mg/kg, po administered twice daily for 32 days in combination with paclitaxel at 20 mg/kg, ip three times weekly for 5 weeks and measured at 18 hrs post-last dose relative to control; type: functional, organism-based
[35] = target: T1, Autotaxin; experiment: Selectivity index, ratio of IC50 for LysoPLD activity of ATX in human plasma to IC50 for recombinant human ATX assessed as reduction in choline release using LPC(16:0) as substrate incubated for 15 hrs
Method in brief: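 Ratio of two IC50 values. One comes from LysoPLD activity in human plasma. The other comes from purified recombinant human ATX. Both assays use 16:0 LPC as substrate.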

Structure (SMILES): CC(C)(CCC(=O)N1CCc2c(n(Cc3cccc(F)c3)c3ncccc23)C1)CC(=O)O
- pIC50 [1]: 7.62

Structure (SMILES): O=C(O)CCC(=O)N1CCc2c(n(Cc3ccccc3)c3ncccc23)C1
- pIC50 [1]: 5.27

Structure (SMILES): O=C(C[C@H]1CC[C@@H](C(=O)O)CC1)N1CCc2c(n(Cc3cccc(F)c3)c3ncccc23)C1
- pIC50 [1]: 7.54
- fraction unbound at 4 h [2]: 0.004
- logD at 1 h [3]: 1.45

Structure (SMILES): O=C(O)CCCC(=O)N1CCc2c(n(Cc3ccccc3)c3ncccc23)C1
- pIC50 [1]: 6.08

Structure (SMILES): O=C(O)CCCCC(=O)N1CCc2c(n(Cc3ccccc3)c3ncccc23)C1
- pIC50 [1]: 6.62

Structure (SMILES): O=C(C[C@H]1CC[C@H](C(=O)O)CC1)N1CCc2c(n(Cc3ccc(F)cc3F)c3ncccc23)C1
- pIC50 [4]: 8.14
- metabolised at 2 h, 1 µM [5]: 9%
- fraction unbound at 4 h [2]: 0.016
- metabolised at 2 h, 1 µM [6]: 14.4%
- logD at 1 h [3]: 1.15
- metabolised at 2 h, 1 µM [7]: 29.8%
- fraction unbound at 4 h [8]: 0.021
- metabolised at 2 h, 1 µM [9]: 21.4%

Structure (SMILES): O=C(C[C@H]1CC[C@@H](C(=O)O)CC1)N1CCc2c(n(Cc3ccc(F)cc3F)c3ncccc23)C1
- pIC50 [4]: 7.80
- pIC50 [1]: 7.72
- fraction unbound at 4 h [2]: 0.006
- logD at 1 h [3]: 1.36

Structure (SMILES): O=C(CC12CCC(C(=O)O)(CC1)C2)N1CCc2c(n(Cc3ccc(F)cc3)c3ncccc23)C1
- clearance [10]: 5.8 mL/min/kg
- Vd [11]: 1.86 L/kg
- half-life [12]: 3.4 h
- Cmax [13]: 124 ng/mL
- Cmax [14]: 261 ng/mL
- half-life [15]: 5.4 h
- pIC50 [4]: 8.26
- Cmax [16]: 63 ng/mL
- clearance [17]: 8.2 mL/min/kg
- TGI [18]: 95.5%
- half-life [19]: 5.9 h
- pIC50 [1]: 8.00
- half-life [20]: 2.5 h
- inhibition [21]: 97.1%
- clearance [22]: 4.7 mL/min/kg
- bioavailability [23]: 30.8%
- Vd [24]: 1.47 L/kg
- bioavailability [25]: 71.1%
- fraction unbound at 4 h [2]: 0.01
- AUC [26]: 842 ng·h/mL
- Cmax [27]: 1670 ng/mL
- TGI [28]: 91.2%
- fraction unbound at 4 h [8]: 0.049
- bioavailability [29]: 51.6%
- half-life [30]: 7.9 h
- inhibition in vivo at 100 mg/kg [31]: 14.7%
- half-life [32]: 8.9 h
- Vd [33]: 2.27 L/kg
- inhibition [34]: 99.3%

Structure (SMILES): CC(C)(CCCC(=O)N1CCc2c(n(Cc3cccc(F)c3)c3ncccc23)C1)C(=O)O
- pIC50 [4]: 6.59
- pIC50 [1]: 7.77
- Ratio IC50 [35]: 15

Structure (SMILES): O=C(CC12CCC(C(=O)O)(CC1)CC2)N1CCc2c(n(Cc3ccc(F)cc3F)c3ncccc23)C1
- pIC50 [4]: 8.09
- pIC50 [1]: 8.05
- fraction unbound at 4 h [2]: 0.009
- AUC [26]: 472 ng·h/mL
- fraction unbound at 4 h [8]: 0.043
